For assay [1], the system named is Klebsiella pneumoniae. Nature of the assay: Antibacterial activity against Klebsiella pneumoniae at 100 ug/ml after 18 hrs by cup plate method. Format: functional. The method, boiled down: (§1)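 Agar well diffusion on Mueller-Hinton agar. Inoculum was adjusted to a 0.5 McFarland standard (about […] × 10⁸ CFU/mL) and swabbed over the plate three times, rotating about 60° each time, then the rim was swabbed. Compounds in DMSO went into duplicate 6 mm wells. Plates were incubated at 37 °C for 18 h and inhibition zone diameter read to the nearest mm. DMSO negative control; streptomycin and ciprofloxacin positive controls.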

Assay [2] has as its system Bacillus subtilis. Nature of the assay: Antibacterial activity against Bacillus subtilis at 100 ug/ml after 18 hrs by cup plate method. Format: functional. A digest of the protocol: as §1
The subject of assay [3] is Candida albicans. Nature of the assay: Antifungal activity against Candida albicans MTCC 227 at 100 ug/ml after 48 hrs by cup plate method. Format: functional. To be noted: MTCC 227, 48 h, read-out: IZ. The method, boiled down: (§2)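 Agar well (cup plate) diffusion on potato dextrose agar 39 g/L, with compounds dissolved in DMSO. Plates were incubated at 28 ± 2 °C for 48 h and inhibition zones measured to the nearest mm. Three replicates per treatment. Amphotericin B positive control; solvent control included.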

Assay [4] relates to Klebsiella pneumoniae. Nature of the assay: Antibacterial activity against Klebsiella pneumoniae at 10 ug/ml after 18 hrs by cup plate method. Format: functional. A digest of the protocol:
as §1

Assay [5] has as its system Staphylococcus aureus. Nature of the assay: Antibacterial activity against Staphylococcus aureus at 50 ug/ml after 18 hrs by cup plate method. Format: functional. To be noted: for zone of inhibition at 50 µg/mL: read-out: DIZ. A digest of the protocol:
as §1

Assay [6] concerns Staphylococcus aureus. Description: Antibacterial activity against Staphylococcus aureus at 10 ug/ml after 18 hrs by cup plate method. Format: functional. A digest of the protocol:
as §1

For assay [7], the system named is Escherichia coli. Nature of the assay: Antibacterial activity against Escherichia coli at 75 ug/ml after 18 hrs by cup plate method. Format: functional. As to conditions: read-out: DIZ. The method, boiled down:
as §1

Assay [8] has as its system Aspergillus sp. Description: Antifungal activity against Aspergillus sp. at 100 ug/ml after 48 hrs by cup plate method. The format is functional. A digest of the protocol:
as §2

In assay [9] the test system is Bacillus subtilis. Description: Antibacterial activity against Bacillus subtilis at 10 ug/ml after 18 hrs by cup plate method. Format: functional. As to conditions: read-out: DIZ. The method, boiled down: as §1
In assay [10] the test system is Aspergillus niger. Description: Antifungal activity against Aspergillus niger at 50 ug/ml after 48 hrs by cup plate method. The format is functional, organism-based. The method, boiled down: as §2
For assay [11], the system named is Staphylococcus epidermidis. Description: Antibacterial activity against Staphylococcus epidermidis at 100 ug/ml after 18 hrs by cup plate method. Format: functional. The method, boiled down: as §1
The subject of assay [12] is Klebsiella pneumoniae. Description: Antibacterial activity against Klebsiella pneumoniae at 75 ug/ml after 18 hrs by cup plate method. The format is functional. As to conditions: read-out: DIZ. A digest of the protocol: as §1
The test system of assay [13] is Staphylococcus epidermidis. Nature of the assay: Antibacterial activity against Staphylococcus epidermidis at 10 ug/ml after 18 hrs by cup plate method. Format: functional. As to conditions: read-out: DIZ. The method, boiled down: as §1
For assay [14], the system named is Aspergillus niger. Description: Antifungal activity against Aspergillus niger at 25 ug/ml after 48 hrs by cup plate method. The format is functional, organism-based. A digest of the protocol:
as §2

In assay [15] the test system is Candida albicans. Nature of the assay: Antifungal activity against Candida albicans MTCC 227 at 25 ug/ml after 48 hrs by cup plate method. The format is functional. The method, boiled down:
(§3)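 Agar well (cup plate) diffusion on potato dextrose agar 39 g/L. Compounds dissolved in DMSO and loaded into 6 mm wells. Incubated at 28 ± 2 °C for 48 h. Inhibition zone diameter measured to the nearest millimetre, three replicates per treatment. DMSO solvent as negative control, amphotericin B as positive control.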

Assay [16] has as its system Aspergillus sp. Description: Antifungal activity against Aspergillus sp. at 25 ug/ml after 48 hrs by cup plate method. The format is functional. A digest of the protocol:
as §2

In assay [17] the test system is Pseudomonas aeruginosa. Description: Antibacterial activity against Pseudomonas aeruginosa at 100 ug/ml after 18 hrs by cup plate method. Format: functional. The method, boiled down:
as §1

Assay [18] relates to Aspergillus niger. Nature of the assay: Antifungal activity against Aspergillus niger at 75 ug/ml after 48 hrs by cup plate method. Format: functional. A digest of the protocol: as §2
The subject of assay [19] is Candida albicans. Nature of the assay: Antifungal activity against Candida albicans MTCC 227 at 75 ug/ml after 48 hrs by cup plate method. Format: functional. To be noted: MTCC 227, 48 h, read-out: IZ. A digest of the protocol:
as §3

The subject of assay [20] is Aspergillus sp. Description: Antifungal activity against Aspergillus sp. at 50 ug/ml after 48 hrs by cup plate method. Format: functional. The method, boiled down:
as §2

Assay [21] relates to Aspergillus sp. Nature of the assay: Antifungal activity against Aspergillus sp. at 75 ug/ml after 48 hrs by cup plate method. The format is functional. A digest of the protocol: as §2
Assay [22] deals with Staphylococcus aureus. Description: Antibacterial activity against Staphylococcus aureus at 75 ug/ml after 18 hrs by cup plate method. The format is functional. As to conditions: read-out: DIZ. A digest of the protocol: as §1
The test system of assay [23] is Escherichia coli. Nature of the assay: Antibacterial activity against Escherichia coli at 50 ug/ml after 18 hrs by cup plate method. Format: functional. To be noted: for zone of inhibition at 50 µg/mL: read-out: DIZ. A digest of the protocol:
as §1

The test system of assay [24] is Pseudomonas aeruginosa. Nature of the assay: Antibacterial activity against Pseudomonas aeruginosa at 10 ug/ml after 18 hrs by cup plate method. Format: functional. The method, boiled down:
as §1

The test system of assay [25] is Klebsiella pneumoniae. Nature of the assay: Antibacterial activity against Klebsiella pneumoniae at 50 ug/ml after 18 hrs by cup plate method. The format is functional. The method, boiled down: as §1
Assay [26] deals with Pseudomonas aeruginosa. Nature of the assay: Antibacterial activity against Pseudomonas aeruginosa at 75 ug/ml after 18 hrs by cup plate method. The format is functional. To be noted: read-out: DIZ. A digest of the protocol:
as §1

In assay [27] the test system is Klebsiella pneumoniae. Description: Antibacterial activity against Klebsiella pneumoniae at 25 ug/ml after 18 hrs by cup plate method. Format: functional. To be noted: read-out: DIZ. The method, boiled down:
as §1

The subject of assay [28] is Pseudomonas aeruginosa. Nature of the assay: Antibacterial activity against Pseudomonas aeruginosa at 25 ug/ml after 18 hrs by cup plate method. Format: functional. To be noted: read-out: DIZ. A digest of the protocol: as §1
The test system of assay [29] is Staphylococcus epidermidis. Nature of the assay: Antibacterial activity against Staphylococcus epidermidis at 25 ug/ml after 18 hrs by cup plate method. Format: functional. To be noted: read-out: DIZ. The method, boiled down:
as §1

For assay [30], the system named is Bacillus subtilis. Description: Antibacterial activity against Bacillus subtilis at 50 ug/ml after 18 hrs by cup plate method. Format: functional. The method, boiled down:
as §1

Assay [31] relates to Aspergillus niger. Nature of the assay: Antifungal activity against Aspergillus niger at 100 ug/ml after 48 hrs by cup plate method. Format: functional. A digest of the protocol:
as §2

The test system of assay [32] is Candida albicans. Description: Antifungal activity against Candida albicans MTCC 227 at 50 ug/ml after 48 hrs by cup plate method. The format is functional. The method, boiled down: as §3
The test system of assay [33] is Mycobacterium tuberculosis. Description: Antimycobacterial activity against Mycobacterium tuberculosis H37Rv after 3 to 4 weeks by broth microdilution assay. The format is functional. A digest of the protocol:
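MIC by broth microdilution on compounds active in a single-concentration primary screen. Plates incubated 3–4 weeks at 37 °C in a CO₂ incubator. Wells read visually for absence of growth turbidity.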
Background: In broth dilution the organism is exposed to a series of concentrations in liquid medium.

The subject of assay [34] is Staphylococcus epidermidis. Description: Antibacterial activity against Staphylococcus epidermidis at 75 ug/ml after 18 hrs by cup plate method. The format is functional. As to conditions: read-out: DIZ. A digest of the protocol: as §1
Assay [35] concerns Escherichia coli. Nature of the assay: Antibacterial activity against Escherichia coli at 100 ug/ml after 18 hrs by cup plate method. The format is functional. The method, boiled down: as §1
Assay [36] concerns Staphylococcus epidermidis. Nature of the assay: Antibacterial activity against Staphylococcus epidermidis at 50 ug/ml after 18 hrs by cup plate method. The format is functional. As to conditions: for zone of inhibition at 50 µg/mL: read-out: DIZ. A digest of the protocol: as §1
Assay [37] relates to Pseudomonas aeruginosa. Description: Antibacterial activity against Pseudomonas aeruginosa at 50 ug/ml after 18 hrs by cup plate method. Format: functional. As to conditions: for zone of inhibition at 50 µg/mL: read-out: DIZ. The method, boiled down: as §1
For assay [38], the system named is Staphylococcus aureus. Description: Antibacterial activity against Staphylococcus aureus at 100 ug/ml after 18 hrs by cup plate method. The format is functional. As to conditions: for zone of inhibition at 100 µg/mL: read-out: DIZ. A digest of the protocol: as §1
The test system of assay [39] is Staphylococcus aureus. Nature of the assay: Antibacterial activity against Staphylococcus aureus at 25 ug/ml after 18 hrs by cup plate method. The format is functional. As to conditions: read-out: DIZ. The method, boiled down: as §1

≈ marks a conversion by molar mass, not a printed value. Calls of active or inactive are those of the source. The calls are words filed in the database; no cut-off is given here.

For orientation: MIC means the lowest concentration that inhibits growth of the organism. For the compound `CN1C(N2CCN(Cc3ccc([N+](=O)[O-])o3)CC2)=NS(=O)(=O)c2ccccc21`, the zone of inhibition at 100 µg/mL in the assay with Klebsiella pneumoniae [1] (read-out: DIZ) was found to be 19 mm; with Bacillus subtilis [2] (read-out: DIZ) it was 23 mm; in the assay on Candida albicans [3] it was 18 mm; in assay [11] (read-out: DIZ), 24 mm; in the assay with Pseudomonas aeruginosa [17] (read-out: DIZ), 17 mm; in the assay with Escherichia coli [35] (read-out: DIZ), 26 mm. For the same compound, in the assay with Staphylococcus aureus [38], the zone of inhibition at 100 µg/mL turned out to be 17 mm. Also, the “diameter of the inhibition zone (DIZ)” value in the assay on Klebsiella pneumoniae [4], with Staphylococcus aureus [6], with Pseudomonas aeruginosa [24] and with Bacillus subtilis [30] was “inactive” each time. Besides, the zone of inhibition at 50 µg/mL with Staphylococcus aureus [5] was found to be 14 mm; in the assay on Escherichia coli [23], 15 mm; in the assay on Klebsiella pneumoniae [25] (read-out: DIZ), 10 mm; in the assay on Candida albicans [32] (MTCC 227, 48 h, read-out: IZ), 11 mm; in assay [36], 15 mm; in the assay on Pseudomonas aeruginosa [37], 10 mm. In addition, the zone of inhibition at 75 µg/mL in the assay with Escherichia coli [7] was 29 mm; in the assay with Klebsiella pneumoniae [12], 17 mm; in the assay with Candida albicans [19], 14 mm; in the assay with Staphylococcus aureus [22], 17 mm; with Pseudomonas aeruginosa [26], 17 mm; in assay [34] it was 18 mm. In addition, the “inhibition zone (IZ)” value in the assay with Aspergillus sp. [8], with Aspergillus niger [10], with Aspergillus niger [14], in the assay with Candida albicans [15], with Aspergillus sp. [16] and in the assay with Aspergillus niger [18] was “inactive” throughout. Also, the “inhibition zone (IZ)” value with Aspergillus sp. [20], in the assay with Aspergillus sp. [21] and with Aspergillus niger [31] was “inactive” throughout. Besides, the zone of inhibition at 10 µg/mL with Bacillus subtilis [9] was 9 mm; in assay [13], 10 mm. Also, the zone of inhibition at 25 µg/mL in the assay with Klebsiella pneumoniae [27] was 12 mm; in the assay on Pseudomonas aeruginosa [28] it was 12 mm; in [29], 13 mm; with Staphylococcus aureus [39], 10 mm. The MIC in assay [33] is 8 µg/mL (≈ 19.7 µM).
Turning to `CCN1C(N2CCN(C(=O)c3ccc([N+](=O)[O-])o3)CC2)=NS(=O)(=O)c2ccccc21`, the “diameter of the inhibition zone (DIZ)” value (in the assay on Klebsiella pneumoniae [1]; in the assay with Bacillus subtilis [2]; in the assay on Staphylococcus aureus [5]; in assay [11]; in the assay with Pseudomonas aeruginosa [17]; with Escherichia coli [23]) was “inactive” each time. Moreover, the “diameter of the inhibition zone (DIZ)” value (in the assay with Klebsiella pneumoniae [25]; with Bacillus subtilis [30]; with Escherichia coli [35]; in assay [36]; with Pseudomonas aeruginosa [37]; with Staphylococcus aureus [38]) was “inactive” throughout. Further, the zone of inhibition at 100 µg/mL with Candida albicans [3] came to 10 mm. Also, the “inhibition zone (IZ)” value with Candida albicans [32] is “inactive”. The MIC in [33] is above 16 µg/mL.
For the compound `CN1C(N2CCN(C(=O)c3ccc([N+](=O)[O-])o3)CC2)=NS(=O)(=O)c2ccccc21`, the “diameter of the inhibition zone (DIZ)” value (with Klebsiella pneumoniae [1]; with Bacillus subtilis [2]; in [11]; in the assay on Pseudomonas aeruginosa [17]; in the assay on Klebsiella pneumoniae [25]; in the assay with Bacillus subtilis [30]) was “inactive” each time. Further, the “diameter of the inhibition zone (DIZ)” value in the assay with Escherichia coli [35] was “inactive”. The zone of inhibition at 100 µg/mL with Candida albicans [3] was found to be 12 mm; in the assay with Staphylococcus aureus [38], 18 mm. Besides, the zone of inhibition at 50 µg/mL stood at 17 mm in the assay with Staphylococcus aureus [5], 9 mm with Escherichia coli [23], 10 mm in [36] and 10 mm in the assay with Pseudomonas aeruginosa [37]. For the same compound, the “inhibition zone (IZ)” value with Candida albicans [32] is “inactive”. The same compound displayed an MIC in assay [33] of 16 µg/mL (≈ 38.1 µM).

The values above are taken from ChEMBL document CHEMBL1250501, “Anti-tubercular agents. Part 5: synthesis and biological evaluation of benzothiadiazine 1,1-dioxide based congeners” (Eur J Med Chem, 2010).
